Results from ChEMBL document CHEMBL1933006, “Mechanistic analysis of muraymycin analogues: a guide to the design of MraY inhibitors” (J Med Chem, 2011).
Values after ≈ are worked out from the molar mass of the structure shown.

Legend:
Staphylococcus aureus [1] = assay: Antibacterial activity against methicillin-sensitive […] Staphylococcus aureus ATCC 29213 after 20 hrs by broth microdilution method; format: functional; details: ATCC 29213, 20 h
Procedure, shortened: (§1)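 NCCLS broth microdilution in cation-adjusted Mueller–Hinton broth. Serial 2-fold compound dilutions were inoculated with 5 × 10⁴ CFU per 0.1 mL and incubated at 35 °C for 20 h before scoring the MIC.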

Staphylococcus aureus [2] = assay: Antibacterial activity against methicillin-resistant Staphylococcus aureus isolate SR3637 after 20 hrs by broth microdilution method; format: functional; details: isolate SR3637, 20 h; procedure, shortened: as §1
Enterococcus faecalis [3] = assay: Antibacterial activity against vancomycin-resistant Enterococcus faecalis SR7914 after 20 hrs by broth microdilution method; format: functional; details: SR7914, 20 h; procedure, shortened: as §1
Enterococcus faecalis [4] = assay: Antibacterial activity against Enterococcus faecalis ATCC 29212 after 20 hrs by broth microdilution method; format: functional; details: ATCC 29212, 20 h; procedure, shortened: as §1
Enterococcus faecium = assay: Antibacterial activity against vancomycin-resistant Enterococcus faecium SR7917 after 20 hrs by broth microdilution method; format: functional; details: SR7917, 20 h; procedure, shortened: as §1
[5] = target: T1, Phospho-N-acetylmuramoyl-pentapeptide-transferase (Bacillus subtilis (strain 168), UniProt Q03521); assay: Noncompetitive inhibition of Bacillus subtilis MraY using […] as substrate after 30 mins by Lineweaver-Burk plot
T1 sequence (Q03521 whole entry): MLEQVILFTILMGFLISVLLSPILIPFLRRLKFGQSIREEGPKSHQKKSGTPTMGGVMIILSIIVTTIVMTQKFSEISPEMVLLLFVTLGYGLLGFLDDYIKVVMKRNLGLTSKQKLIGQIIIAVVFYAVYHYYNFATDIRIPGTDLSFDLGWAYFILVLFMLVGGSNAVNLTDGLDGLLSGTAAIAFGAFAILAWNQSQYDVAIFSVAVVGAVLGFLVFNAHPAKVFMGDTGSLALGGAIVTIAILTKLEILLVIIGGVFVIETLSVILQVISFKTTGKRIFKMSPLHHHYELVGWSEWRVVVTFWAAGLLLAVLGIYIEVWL

[6] = target: T2, Undecaprenyl-phosphate alpha-N-acetylglucosaminyl 1-phosphate transferase (Thermotoga maritima (strain ATCC 43589 / MSB8 / DSM 3109 / JCM 10099), UniProt Q9X1N5); assay: Inhibition of Thermotoga maritima WecA using radiolabeled UDP-[14C]GlcNAc as substrate after 30 mins
T2 sequence (Q9X1N5 whole entry): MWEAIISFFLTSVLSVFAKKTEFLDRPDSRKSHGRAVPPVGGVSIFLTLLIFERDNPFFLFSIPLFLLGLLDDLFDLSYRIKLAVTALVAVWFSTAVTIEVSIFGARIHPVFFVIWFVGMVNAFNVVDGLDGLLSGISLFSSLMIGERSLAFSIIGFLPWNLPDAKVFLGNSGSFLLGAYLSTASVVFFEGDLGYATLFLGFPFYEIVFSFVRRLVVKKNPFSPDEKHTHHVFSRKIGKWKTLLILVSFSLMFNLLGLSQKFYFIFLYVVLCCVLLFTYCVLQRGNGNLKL
Procedure, shortened: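 Purified Thermotoga maritima WecA was assayed at pH 8 (100 mM Tris-HCl, 10 mM MgCl₂, 1.1 mM C₅₅-P, 0.16 mM UDP-[¹⁴C]GlcNAc, 92.7 mM Triton X-100), final concentrations. The reaction was started by enzyme, run 30 min at 65 °C and stopped at 100 °C for 1 min. C₅₅-PP-GlcNAc was separated by TLC and scanned. IC50 was relative to a no-inhibitor control, mean of triplicates.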

[7] = target: T1, Phospho-N-acetylmuramoyl-pentapeptide-transferase; assay: Competitive inhibition of Bacillus subtilis MraY using UDP-MurNAc-pentapeptide as substrate after 30 mins by Lineweaver-Burk plot
Procedure, shortened: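 B. subtilis MraY was assayed at pH 7.5 (100 mM Tris-HCl, 40 mM MgCl₂, 250 mM NaCl, 8.4 mM N-lauroylsarcosine), started by enzyme and run 30 min at 37 °C. Initial rates were taken at 0.25–1.5 mM UDP-MurNAc-[¹⁴C]pentapeptide, fixed 1 mM C₅₅-P, and several inhibitor levels. Lipid I was separated by TLC and scanned. Ki came from Lineweaver–Burk plots assuming a ping-pong Bi Bi mechanism.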

CCCCCCCCCCCCCCC[C@H](NC(=O)[C@@H](N)CCCN)C(=O)NCCCN[C@H](C(=O)O)[C@H](O[C@@H]1O[C@H](CN)[C@@H](O)[C@H]1O)[C@H]1O[C@@H](n2ccc(=O)[nH]c2=O)[C@H](O)[C@@H]1O
MIC (Staphylococcus aureus [1]): 4 mg/L (≈ 4.51 µM) | MIC (Staphylococcus aureus [2]): 4 mg/L (≈ 4.51 µM) | MIC (Enterococcus faecalis [3]): 4 mg/L (≈ 4.51 µM) | MIC (Enterococcus faecalis [4]): 4 mg/L (≈ 4.51 µM) | MIC (Enterococcus faecium): 8 mg/L (≈ 9.02 µM)

CC(C)C[C@H](NC(=O)[C@@H](NC(=O)N[C@H](C(=O)O)C(C)C)[C@@H]1CCN=C(N)N1)C(=O)NCCCN[C@H](C(=O)O)[C@H](O[C@@H]1O[C@H](CN)[C@@H](O)[C@H]1O)[C@H]1O[C@@H](n2ccc(=O)[nH]c2=O)[C@H](O)[C@@H]1O [MURAMYCIN D2]
Ki [5]: 0.0076 µM | IC50 [6]: 1230 µM | Ki [7]: 0.0076 µM

CCCCCCCCCCCCCCC[C@@H](NC(=O)[C@@H](NC(=O)N[C@H](C(=O)O)C(C)C)[C@H]1CCNC(=N)N1)C(=O)NCCCN[C@H](C(=O)O)[C@H](O[C@@H]1O[C@H](CN)[C@@H](O)[C@H]1O)[C@H]1O[C@@H](n2ccc(=O)[nH]c2=O)[C@H](O)[C@@H]1O
MIC (Staphylococcus aureus [1]): 4 mg/L (≈ 3.74 µM) | MIC (Staphylococcus aureus [2]): 2 mg/L (≈ 1.87 µM) | MIC (Enterococcus faecalis [3]): 4 mg/L (≈ 3.74 µM) | MIC (Enterococcus faecalis [4]): 2 mg/L (≈ 1.87 µM) | MIC (Enterococcus faecium): 4 mg/L (≈ 3.74 µM)

CN[C@H](CC(C)C)C(=O)N[C@H]1C(=O)N[C@@H](CC(N)=O)C(=O)N[C@H]2C(=O)N[C@H]3C(=O)N[C@H](C(=O)N[C@H](C(=O)O)c4cc(O)cc(O)c4-c4cc3ccc4O)[C@H](O)c3ccc(c(Cl)c3)Oc3cc2cc(c3O[C@@H]2O[C@H](CO)[C@@H](O)[C@H](O)[C@H]2O[C@H]2C[C@](C)(N)[C@H](O)[C@H](C)O2)Oc2ccc(cc2Cl)[C@H]1O [VANCOMYCIN]
MIC (Enterococcus faecalis [3]): > 64 mg/L | MIC (Enterococcus faecalis [4]): 1 mg/L (≈ 0.69 µM) | MIC (Enterococcus faecium): > 64 mg/L

CCCCCCCCCCCCCCC[C@H](NC(=O)[C@@H](N)CCCNC(=N)N)C(=O)NCCCN[C@H](C(=O)O)[C@H](O[C@@H]1O[C@H](CN)[C@@H](O)[C@H]1O)[C@H]1O[C@@H](n2ccc(=O)[nH]c2=O)[C@H](O)[C@@H]1O
MIC (Staphylococcus aureus [1]): 4 mg/L (≈ 4.31 µM) | MIC (Staphylococcus aureus [2]): 4 mg/L (≈ 4.31 µM) | MIC (Enterococcus faecalis [3]): 4 mg/L (≈ 4.31 µM) | MIC (Enterococcus faecalis [4]): 4 mg/L (≈ 4.31 µM) | MIC (Enterococcus faecium): 4 mg/L (≈ 4.31 µM)

CCCCCCCCCCCCCCC[C@@H](NC(=O)[C@H](CCCNC(=N)N)NC(=O)N[C@H](C(=O)O)C(C)C)C(=O)NCCCN[C@H](C(=O)O)[C@H](O[C@@H]1O[C@H](CN)[C@@H](O)[C@H]1O)[C@H]1O[C@@H](n2ccc(=O)[nH]c2=O)[C@H](O)[C@@H]1O
MIC (Staphylococcus aureus [1]): 4 mg/L (≈ 3.73 µM) | MIC (Staphylococcus aureus [2]): 4 mg/L (≈ 3.73 µM) | MIC (Enterococcus faecalis [3]): 4 mg/L (≈ 3.73 µM) | MIC (Enterococcus faecalis [4]): 4 mg/L (≈ 3.73 µM) | MIC (Enterococcus faecium): 2 mg/L (≈ 1.87 µM)

CCCCCCCCCCCCCCC[C@H](NC(=O)[C@H](CCCNC(=N)N)NC(=O)N[C@H](C(=O)O)C(C)C)C(=O)NCCCN[C@H](C(=O)O)[C@H](O[C@@H]1O[C@H](CN)[C@@H](O)[C@H]1O)[C@H]1O[C@@H](n2ccc(=O)[nH]c2=O)[C@H](O)[C@@H]1O
MIC (Staphylococcus aureus [1]): 2 mg/L (≈ 1.87 µM) | MIC (Staphylococcus aureus [2]): 2 mg/L (≈ 1.87 µM) | MIC (Enterococcus faecalis [3]): 2 mg/L (≈ 1.87 µM) | MIC (Enterococcus faecalis [4]): 2 mg/L (≈ 1.87 µM) | MIC (Enterococcus faecium): 1 mg/L (≈ 0.933 µM)

CCCCCCCCCCCCCCC[C@H](NC(=O)[C@@H](NC(=O)OCc1ccccc1)[C@@H]1CCNC(=N)N1)C(=O)NCCCN[C@H](C(=O)O)[C@H](O[C@@H]1O[C@H](CN)[C@@H](O)[C@H]1O)[C@H]1O[C@@H](n2ccc(=O)[nH]c2=O)[C@H](O)[C@@H]1O
MIC (Staphylococcus aureus [1]): 8 mg/L (≈ 7.54 µM) | MIC (Staphylococcus aureus [2]): 8 mg/L (≈ 7.54 µM) | MIC (Enterococcus faecalis [3]): 4 mg/L (≈ 3.77 µM) | MIC (Enterococcus faecalis [4]): 4 mg/L (≈ 3.77 µM) | MIC (Enterococcus faecium): 8 mg/L (≈ 7.54 µM)

CCCCCCCCCCCCCCC[C@H](NC(=O)[C@H](CCCN)NC(=O)N[C@H](C(=O)O)C(C)C)C(=O)NCCCN[C@H](C(=O)O)[C@H](O[C@@H]1O[C@H](CN)[C@@H](O)[C@H]1O)[C@H]1O[C@@H](n2ccc(=O)[nH]c2=O)[C@H](O)[C@@H]1O
MIC (Staphylococcus aureus [1]): 4 mg/L (≈ 3.88 µM) | MIC (Staphylococcus aureus [2]): 2 mg/L (≈ 1.94 µM) | MIC (Enterococcus faecalis [3]): 8 mg/L (≈ 7.77 µM) | MIC (Enterococcus faecalis [4]): 8 mg/L (≈ 7.77 µM) | MIC (Enterococcus faecium): 4 mg/L (≈ 3.88 µM)
